Values after ≈ are worked out from the molar mass of the structure shown. Bounds are passed on as bounds.

In ChEMBL document CHEMBL1153931 one finds IC50 and MIC data, which are given here for 43 molecules.

In one experiment the target is T1, NH(3)-dependent NAD(+) synthetase (Bacillus anthracis, UniProt Q81RP3).
T1 sequence (Q81RP3 whole entry): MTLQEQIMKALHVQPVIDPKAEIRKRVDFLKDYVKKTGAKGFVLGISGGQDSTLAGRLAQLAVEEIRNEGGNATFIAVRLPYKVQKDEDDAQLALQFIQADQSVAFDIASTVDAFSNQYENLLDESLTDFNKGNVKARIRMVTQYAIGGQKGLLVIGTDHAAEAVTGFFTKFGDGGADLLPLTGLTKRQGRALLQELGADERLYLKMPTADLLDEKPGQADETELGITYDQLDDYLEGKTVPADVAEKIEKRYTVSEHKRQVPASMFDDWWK
Nature of the experiment: Inhibition of Bacillus anthracis NAD synthetase. The gist of the method: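 Purified B. anthracis NADs (6 μg/ml) in 60 mM HEPPS pH 8.5 with 0.5 mM NH4Cl, 20 mM KCl, 10 mM MgCl2, 0.1 mM NaAD, 2.5% DMSO and 0.3% BOG. Started with 0.2 mM ATP, quenched with guanidine-HCl after 10 min. Compounds tested 600 to 0.6 μM in doubling dilutions. NAD measured by reverse-phase HPLC peak height. IC50 is the average of duplicate runs.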
Regarding `NC(=O)c1c(NC(=S)NC(=O)c2cccc([N+](=O)[O-])c2)sc2c1CCCC2`, the IC50 – broadly, the concentration that gives 50% inhibition – was 186 µM.

With `O=C(Cn1nnc(N2CCOCC2)n1)N/N=C/c1ccc(-c2cccc([N+](=O)[O-])c2)o1`, inhibition was half-maximal at 109 µM (IC50). Compared with the last molecule, the IC50 is about 1.7-fold lower.

Take `COc1ccc(Br)c(-c2nnc(-c3ccccc3NC(=O)NC(=O)c3ccccc3Cl)o2)c1`: inhibition was half-maximal at 220 µM (IC50). Against the preceding molecule, the IC50 is about 2-fold higher.

`N#C/C(=C\c1ccccc1[N+](=O)[O-])C(=O)c1ccccc1` had an IC50 of 51 µM.

A further experiment concerns Bacillus anthracis. The experiment in a line: Antibacterial activity against Bacillus anthracis Sterne. Type of experiment: functional.
For `COc1ccc(Oc2ccc([N+](=O)[O-])cc2C(=O)Nc2ccc(S(N)(=O)=O)cc2)cc1`, the MIC – broadly, the smallest concentration in the dilution series that meets the test's criterion for growth inhibition – was over 240 µM.

The molecule `O=C(CCC(=O)Nc1ccc(Nc2ccccc2)cc1)Nc1ccc(Nc2ccccc2)cc1` gave an MIC of over 222 µM.

Take `Cc1cc(C)c2oc(-c3cccc(NC(=O)/C=C/c4cccc([N+](=O)[O-])c4)c3)nc2c1`: the MIC is over 240 µM.

The molecule `O=C(Nc1cccc(/N=C/c2cc([N+](=O)[O-])ccc2O)c1)c1cccc(Br)c1` showed an MIC of over 227 µM.

The molecule `O=C(Nc1cccc(/N=C/c2cc([N+](=O)[O-])ccc2O)c1)c1ccc(Cl)cc1Cl` gave an MIC of over 232 µM.

As to `COc1cccc(NC(=O)Nc2nnc(COc3ccc([N+](=O)[O-])cc3)s2)c1`, the MIC was over 240 µM.

Molecule `NC(=O)c1c(NC(=S)NC(=O)c2cccc([N+](=O)[O-])c2)sc2c1CCCC2` showed an MIC of over 240 µM.

In the case of `NC(=O)c1ccc(NC(=O)c2ccc(Oc3ccc([N+](=O)[O-])cc3Cl)cc2)cc1`, the MIC is over 240 µM.

Take `N/C(=N\OC(=O)c1ccc(Cl)c(Cl)c1)c1cccc(CSc2ccccn2)c1`: the MIC was over 240 µM.

`O=C(Cn1nnc(N2CCOCC2)n1)N/N=C/c1ccc(-c2cccc([N+](=O)[O-])c2)o1` returned an MIC of over 240 µM.

`COc1ccc(NC(=O)Nc2cccc(NC(=O)Nc3ccc(OC)cc3)c2F)cc1` returned an MIC of over 240 µM.

In turn, `COc1ccc(NC(=O)Nc2ccc(Oc3ncnc4cc(Cl)ccc34)nc2)cc1OC1CCCC1` had an MIC of over 240 µM.

Turning to `O=C(Nc1cccc(Oc2ccc3c(c2)C(=O)N(c2ccccc2)C3=O)c1)c1cccc([N+](=O)[O-])c1`, the MIC was over 240 µM.

Turning to `O=C(Nc1cccc(C(=O)Nc2cccc3ccccc23)c1)c1cccc([N+](=O)[O-])c1`, the minimal inhibitory concentration (MIC) was over 240 µM.

Turning to `COc1ccccc1NC(=O)NC(=O)c1ccc(-c2csnn2)cc1`, the MIC is over 240 µM.

`COc1ccc(Br)c(-c2nnc(-c3ccccc3NC(=O)NC(=O)c3ccccc3Cl)o2)c1` showed an MIC of over 240 µM.

The molecule `Cc1cc(-c2nnc(CSc3nnc(NC(=O)c4ccc(F)c(Cl)c4)s3)o2)ccc1[N+](=O)[O-]` had an MIC of over 240 µM.

Take `COc1ccccc1NC(=O)COc1ccc(/C=C(/C#N)c2nc3ccccc3[nH]2)cc1`: the MIC was over 240 µM.

`Cc1c(NC(=O)c2ccc(N3CCCC3)c([N+](=O)[O-])c2)cccc1-c1nc2ccccc2[nH]1` returned an MIC of over 240 µM.

As to `COc1ccc(CCNC(=O)NCc2cccc(CNC(=O)NCCc3ccc(OC)cc3)c2)cc1`, the MIC was over 204 µM.

In turn, `O=C(Nc1ccc([N+](=O)[O-])cc1)Nc1ccc(S(=O)(=O)Nc2ccc(Cl)c(Cl)c2)cc1` came in with an MIC of 1.9 µM (≈ 0.915 µg/mL).

`CCc1ccc(S(=O)(=O)Nc2c([N+](=O)[O-])ccc3ccccc23)cc1` came in with an MIC of 3.8 µM (≈ 1.35 µg/mL).

As to `O=C1C=C(Nc2ccccc2C(=O)O)C(=O)C=C1Nc1ccccc1C(=O)O`, the MIC was over 264 µM.

Consider `O=C(Cn1cc(/C=C/c2[nH]c(=O)[nH]c(=O)c2[N+](=O)[O-])c2ccccc21)Nc1ccc(F)cc1`, for which the minimal inhibitory concentration (MIC) was over 223 µM.

As to `O=C(Nc1ccc([N+](=O)[O-])cc1)c1ccc(-c2nnc(-c3ccccc3)o2)cc1`, the MIC is over 259 µM.

Molecule `O=C(Nc1ccc(S(=O)(=O)Nc2ncccn2)cc1)Nc1ccc(Cl)c(Cl)c1` had an MIC of 15 µM (≈ 6.57 µg/mL).

Consider `O=[N+]([O-])c1ccc(O)c(/C=N/c2cccc(O)c2)c1`, for which the MIC was over 387 µM.

As for `N#C/C(=C\c1ccccc1[N+](=O)[O-])C(=O)c1ccccc1`, the MIC was found to be 120 µM (≈ 33.4 µg/mL).

`O=C(COC(=O)c1ccc(NC(=O)c2ccc([N+](=O)[O-])cc2)cc1)c1ccc(F)cc1` came in with an MIC of over 237 µM.

`O=C(Nc1ccc2oc(-c3cc(Br)ccc3Cl)nc2c1)c1cccc([N+](=O)[O-])c1`: the MIC is over 240 µM.

Molecule `O=C(Nc1ccc(Cc2ccc(NC(=O)c3ccc4c(c3)OCO4)cc2)cc1)c1ccc2c(c1)OCO2` displayed an MIC of over 240 µM.

Molecule `O=[N+]([O-])c1ccc(-c2cnc(N/N=C/c3cccc([N+](=O)[O-])c3)nc2)cc1` displayed an MIC of over 274 µM.

`CCOC(=O)C1=C(Nc2cccc3ccccc23)S/C(=C\c2ccc([N+](=O)[O-])cc2)C1=O`: the MIC was over 224 µM.

Consider `Nc1ncnc(Nc2ccc(Cl)cc2C(=O)c2ccccc2Cl)c1[N+](=O)[O-]`, for which the MIC was over 247 µM.

`O=C(Nc1ccccc1)Nc1ccc(NC(=O)c2ccc(NC(=O)Nc3ccccc3)cc2)cc1` gave an MIC of over 240 µM.

The molecule `Cc1onc(-c2ccccc2)c1NC(=O)Nc1ccc(Oc2ncnc3cc(Cl)ccc23)nc1` showed an MIC of over 240 µM.

In turn, `O=C(NC(=S)Nc1cc(-c2nc3ccccc3[nH]2)ccc1Cl)c1ccccc1[N+](=O)[O-]` had an MIC of over 240 µM.

`Cc1ccc(C(=O)Nc2cccc(-c3nc4ccccc4[nH]3)c2)cc1` came in with an MIC of over 240 µM.

`Nc1c(C(=O)c2ccc([N+](=O)[O-])cc2)sc(Nc2ccccc2)c1-c1nc2ccccc2[nH]1`: the MIC was over 240 µM.

`O=C(Nc1ccc(/N=N/c2ccccc2)cc1)c1ccc([N+](=O)[O-])cc1` registered an MIC of over 240 µM.

`Cc1ccc(-c2nc3cc(Cl)ccc3o2)cc1CC(=O)c1cc([N+](=O)[O-])c(C)c([N+](=O)[O-])c1` had an MIC of over 240 µM.

Take `O=C(CSc1nc(Nc2ccccc2)nc(N2CCOCC2)n1)Nc1ccc([N+](=O)[O-])cc1O`: inhibition of growth (MIC) required 15 µM (≈ 7.25 µg/mL). This counts as double-digit micromolar.

Take `NC(=O)c1ccc(/N=C/c2cc([N+](=O)[O-])ccc2Cl)cc1`: the MIC is over 329 µM.
